From ChEMBL document CHEMBL4364284, “Design, Synthesis, and Efficacy Testing of Nitroethylene- and 7-Nitrobenzoxadiazol-Based Flavodoxin Inhibitors against Helicobacter pylori Drug-Resistant Clinical Strains and in Helicobacter pylori-Infected Mice” (J Med Chem, 2019)
≈ marks a conversion by molar mass, not a printed value. Calls of active or inactive are those of the source. The rule behind the calls is not given here.

Experiments:
[1] = biological target: T1, Flavodoxin (Helicobacter pylori (strain ATCC 700392 / 26695) (Campylobacter pylori)) (UniProt O25776); experiment: Inhibition of flavodoxin in Helicobacter pylori SS1 assessed as reduction in bacterial growth measured after 48 hrs by resazurin staining-based microdilution method
T1 sequence (whole entry): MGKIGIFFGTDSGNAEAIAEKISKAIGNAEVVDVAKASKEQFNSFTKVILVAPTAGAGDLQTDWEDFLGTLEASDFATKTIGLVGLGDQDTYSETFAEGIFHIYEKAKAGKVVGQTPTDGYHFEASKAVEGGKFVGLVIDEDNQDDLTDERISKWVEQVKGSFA
In short: (§1)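 Broth microdilution in brain heart infusion with 4% FBS. Inoculum diluted to OD600 0.01. Two-fold dilutions from a DMSO stock cover 64–0.031 μg/mL, with DMSO ≤1% v/v. Incubated 48 h at 37 °C under microaerophilic conditions. MIC is the lowest concentration giving complete growth inhibition, read by resazurin colour change and confirmed by spotting on blood agar. Run twice in triplicate.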

[2] = Toxicity in specific-pathogen-free C57BL/6J mouse assessed as histopathological changes in stomach by measuring inflammation at 20 to 40 mg/100g, po […] hematoxylin-eosin staining based assay; format: organism-based; details: in vivo, 192 h
Escherichia coli = experiment: Effect on growth of Escherichia coli DH5[alpha] after 48 hrs by resazurin-dye based microdilution assay; format: organism-based
[3] = Toxicity in specific-pathogen-free C57BL/6J mouse assessed as histopathological changes in stomach by measuring necrosis of epithelium at 20 to 40 mg/100g, po […] hematoxylin-eosin staining based assay; format: organism-based; details: in vivo, 192 h
[4] = Toxicity in specific-pathogen-free C57BL/6J mouse assessed as histopathological changes in liver at 10 to 40 mg/100g, po administered daily via gavage for 8 days hematoxylin-eosin staining based assay; format: organism-based; details: in vivo, 192 h
In short: (§2)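 Controls received olive oil with 5% DMSO. Blood by cardiac puncture was analysed for biochemistry on an automatic analyser. Heart, stomach, liver, lung and kidney sections were H&E-stained for histopathology.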

[5] = Toxicity in specific-pathogen-free C57BL/6J mouse assessed as histopathological changes in kidney at 10 to 40 mg/100g, po administered daily via gavage for 8 days hematoxylin-eosin staining based assay; format: organism-based; details: in vivo, 192 h; in short: as §2
[6] = Cytotoxicity against human HeLa cells assessed as reduction in cell viability by XTT assay; format: cell-based; details: read-out: MCC50
In short: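 HeLa cells grown in DMEM with 10% FBS, penicillin and streptomycin at 37 °C, 5% CO2; 30 000 cells/well. XTT viability read at 450 and 650 nm. MCC50 (50% lysis) came from viability-versus-concentration curves. Two experiments, each in triplicate.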

[7] = Toxicity in specific-pathogen-free C57BL/6J mouse assessed as weight loss at 40 mg/100g, po administered daily via gavage for 8 days; format: organism-based; details: in vivo, 192 h
[8] = Therapeutic index, ratio of MCC50 for human HeLa cells to MIC for inhibition of flavodoxin in Helicobacter pylori SS1 assessed as reduction in bacterial growth; format: toxicity; details: HeLa cells versus Helicobacter pylori SS1, read-out: TI
In short: (§3)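 TI is MCC50/MIC. For MCC50, HeLa cells (30 000/well, DMEM with 10% FBS) were exposed to compound at 25–1000 μM final. Viability by XTT at 450/650 nm; MCC50 is the concentration giving 50% lysis from viability curves. Run twice in triplicate.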

Staphylococcus aureus = experiment: Effect on growth of Staphylococcus aureus ATCC 1228 after 48 hrs by resazurin-dye based microdilution assay; format: organism-based
[9] = biological target: T1, Flavodoxin (Helicobacter pylori (strain ATCC 700392 / 26695) (Campylobacter pylori)); experiment: Binding affinity to Helicobacter pylori flavodoxin by thermal upshift assay
[10] = Toxicity in specific-pathogen-free C57BL/6J mouse assessed as histopathological changes in lung at 10 to 40 mg/100g, po administered daily via gavage for 8 days hematoxylin-eosin staining based assay; format: organism-based; details: in vivo, 192 h; in short: as §2
[11] = biological target: T1, Flavodoxin (Helicobacter pylori (strain ATCC 700392 / 26695) (Campylobacter pylori)); experiment: Binding affinity to Helicobacter pylori flavodoxin by isothermal titration calorimetric method
[12] = Therapeutic index, ratio of MCC50 for human HeLa cells to MIC for inhibition of flavodoxin in Mnz-resistant Helicobacter pylori NCTC 11637 ATCC 43504 assessed as reduction in bacterial growth; format: toxicity; details: read-out: TI; in short: as §3
Helicobacter pylori = experiment: Antibacterial activity against Helicobacter pylori SS1 infected in NMRI mouse assessed as reduction in gastric colonization at 1 mg/100g, po administered daily via gavage for 8 days starting from 1 week post-infection and measured 8 days post-last dose; format: functional, organism-based
In short: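 Female 6-week-old SPF NMRI mice, 7 per condition, infected orogastrically on days 1 and 3 with 100 μL Hp SS1 (5 × 10^8 CFU/mL). From day 8, compound given daily by oral gavage for 8 days in 100 μL of 5–10% DMSO/95–90% olive oil. Sacrificed day 24; stomach homogenate CFU/g counted after 5 days microaerophilic culture at 37 °C. Infected vehicle-treated controls; Mann-Whitney U and unpaired t tests, p ≤ 0.05.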

[13] = biological target: T1, Flavodoxin (Helicobacter pylori (strain ATCC 700392 / 26695) (Campylobacter pylori)); experiment: Inhibition of flavodoxin in Mnz-resistant Helicobacter pylori NCTC 11637 ATCC 43504 assessed as reduction in bacterial growth measured after 48 hrs by resazurin staining-based microdilution method; details: Helicobacter pylori NCTC 11637 = CCUG 17874 = ATCC 43504; in short: as §1
[14] = Toxicity in specific-pathogen-free C57BL/6J mouse assessed as change in biochemical parameters at 10 to 40 mg/100g, po administered daily via gavage for 8 days; format: organism-based; details: in vivo, 192 h; in short: as §2
[15] = Toxicity in NMRI mouse assessed as change in body weight at 0.1 to 10 mg/100g, po administered daily via gavage for 8 days; format: organism-based; details: in vivo, 192 h
[16] = Therapeutic index, ratio of MCC50 for human HeLa cells to MIC for inhibition of flavodoxin in Helicobacter pylori ATCC 700392 26695 assessed as reduction in bacterial growth; format: toxicity; details: HeLa cells versus Helicobacter pylori ATCC 700392 26695, read-out: TI; in short: as §3
[17] = Toxicity in specific-pathogen-free C57BL/6J mouse assessed as hair loss at 40 mg/100g, po administered daily via gavage for 8 days; format: organism-based; details: in vivo, 192 h
[18] = biological target: T1, Flavodoxin (Helicobacter pylori (strain ATCC 700392 / 26695) (Campylobacter pylori)); experiment: Inhibition of flavodoxin in Helicobacter pylori ATCC 700392 26695 assessed as reduction in bacterial growth measured after 48 hrs by resazurin staining-based microdilution method; details: Helicobacter pylori 26695; in short: as §1
[19] = Toxicity in NMRI mouse infected with Helicobacter pylori SS1 assessed as change in body weight at 0.1 to 10 mg/100g, po administered daily via gavage for 8 days starting from 1 week post-infection; format: organism-based; details: in vivo
[20] = Toxicity in specific-pathogen-free C57BL/6J mouse assessed as histopathological changes in heart at 10 to 40 mg/100g, po administered daily via gavage for 8 days hematoxylin-eosin staining based assay; format: organism-based; details: in vivo, 192 h; in short: as §2
[21] = Toxicity in specific-pathogen-free C57BL/6J mouse assessed as histopathological changes in stomach by measuring hyperplasia at 20 to 40 mg/100g, […] hematoxylin-eosin staining based assay; format: organism-based; details: in vivo, po, 192 h
[22] = Toxicity in NMRI mouse infected with Helicobacter pylori SS1 assessed as change in appetite at 0.1 to 10 mg/100g, po administered daily via gavage for 8 days starting from 1 week post-infection; format: organism-based; details: in vivo

O=[N+]([O-])/C=C/c1c(F)cc(Cl)cc1F
MIC [1]: 2.3 µM (≈ 0.505 µg/mL)
Activity [2]: Toxic
Activity (Escherichia coli): Non-Toxic
Activity [3]: Toxic
Activity [4]: Non-Toxic
Activity [5]: Non-Toxic
CC50 [6]: 36 µM
Activity [7]: > 20%
selectivity ratio [8]: 16
Activity (Staphylococcus aureus): Non-Toxic
Activity [9]: Active
Activity [10]: Non-Toxic
Activity [11]: Active
selectivity ratio [12]: 16
Activity (Helicobacter pylori): Active
MIC [13]: 2.3 µM (≈ 0.505 µg/mL)
Activity [14]: Non-Toxic
Activity [15]: Non-Toxic
selectivity ratio [16]: 16
Activity [17]: Toxic
MIC [18]: 2.3 µM (≈ 0.505 µg/mL)
Activity [19]: Non-Toxic
Activity [20]: Non-Toxic
Activity [21]: Toxic
Activity [22]: Non-Toxic
